Experimental data as given in ChEMBL document CHEMBL3817796, “Discovery of Novel 15-Lipoxygenase Activators To Shift the Human Arachidonic Acid Metabolic Network toward Inflammation Resolution” (J Med Chem, 2016).
Activity calls are given as the source filed them. No cut-off for these calls is given here.

Experiments:
[1] = target: T1, Polyunsaturated fatty acid lipoxygenase ALOX15 (Homo sapiens) (UniProt P16050); assay: Activation of 15-LOX in human whole blood assessed as 13-HODE production at 100 uM pre-incubated for 20 mins before stimulation with LPS and A23187 for 120 mins in presence of 2 uM 5-LOX inhibitor Zileuton by LC-MS/MS method; format: tissue-based
T1 sequence (whole entry): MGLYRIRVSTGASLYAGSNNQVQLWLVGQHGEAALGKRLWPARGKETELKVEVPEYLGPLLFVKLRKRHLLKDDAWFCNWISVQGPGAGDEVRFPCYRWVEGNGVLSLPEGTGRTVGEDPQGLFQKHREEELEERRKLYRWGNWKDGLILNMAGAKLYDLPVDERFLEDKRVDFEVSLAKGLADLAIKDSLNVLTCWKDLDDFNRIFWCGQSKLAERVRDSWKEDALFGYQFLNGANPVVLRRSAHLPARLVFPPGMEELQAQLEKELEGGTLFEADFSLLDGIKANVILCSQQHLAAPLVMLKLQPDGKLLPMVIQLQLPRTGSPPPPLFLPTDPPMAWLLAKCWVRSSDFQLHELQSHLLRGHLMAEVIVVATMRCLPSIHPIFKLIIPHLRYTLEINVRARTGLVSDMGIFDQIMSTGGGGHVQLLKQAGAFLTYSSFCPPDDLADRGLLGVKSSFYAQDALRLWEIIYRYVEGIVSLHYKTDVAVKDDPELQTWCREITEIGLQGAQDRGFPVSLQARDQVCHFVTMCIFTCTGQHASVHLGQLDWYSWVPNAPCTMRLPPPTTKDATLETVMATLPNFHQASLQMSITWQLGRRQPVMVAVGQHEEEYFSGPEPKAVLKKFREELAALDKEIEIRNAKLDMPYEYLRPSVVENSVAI
Summary of the method: (§1)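 Human blood preincubated 20 min at 37 °C with DMSO vehicle or compound in DMSO. LPS added at 100 μg/mL for 24 h at 37 °C, then A23187 at 20 μg/mL final. Samples frozen in liquid nitrogen at time points, lysed by freeze–thaw, with PGB2 internal standard. Analysed by C18 LC-MRM MS, negative ion. Change = control-normalized concentration minus 1, ×100%; 120 min value from AUC.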

[2] = target: T2, Prostaglandin G/H synthase 2 (Homo sapiens) (UniProt P35354); assay: Inhibition of COX2 (unknown origin) assessed as reduction in PGG2 to PGH2 conversion by measuring N,N,N',N'-tetramethyl-p-phenylenediamine oxidation at 100 uM by spectrophotometry
T2 sequence (whole entry): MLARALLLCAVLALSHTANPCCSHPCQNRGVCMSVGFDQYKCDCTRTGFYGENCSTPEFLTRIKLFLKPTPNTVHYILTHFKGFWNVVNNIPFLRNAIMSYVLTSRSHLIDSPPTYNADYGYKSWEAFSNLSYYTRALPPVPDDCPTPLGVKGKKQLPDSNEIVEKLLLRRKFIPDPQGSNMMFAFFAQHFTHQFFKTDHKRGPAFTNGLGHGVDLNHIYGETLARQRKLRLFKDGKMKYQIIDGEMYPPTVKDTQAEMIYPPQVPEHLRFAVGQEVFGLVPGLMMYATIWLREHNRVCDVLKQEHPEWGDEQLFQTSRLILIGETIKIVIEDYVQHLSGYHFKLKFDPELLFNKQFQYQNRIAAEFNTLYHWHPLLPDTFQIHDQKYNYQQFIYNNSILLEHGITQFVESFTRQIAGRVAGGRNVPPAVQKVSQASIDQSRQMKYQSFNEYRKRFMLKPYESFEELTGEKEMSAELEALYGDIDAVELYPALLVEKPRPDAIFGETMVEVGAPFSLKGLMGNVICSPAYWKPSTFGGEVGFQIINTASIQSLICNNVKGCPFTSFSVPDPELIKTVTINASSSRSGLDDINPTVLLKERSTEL

[3] = target: T1, Polyunsaturated fatty acid lipoxygenase ALOX15 (Homo sapiens); assay: Activation of 15-LOX in human whole blood assessed as increase in 13-HODE production at 100 uM pre-incubated for 20 mins before stimulation with LPS and A23187 for 120 mins by LC-MS/MS method; format: tissue-based; summary of the method: as §1
[4] = target: T1, Polyunsaturated fatty acid lipoxygenase ALOX15 (Homo sapiens); assay: Activation of 15-LOX in human whole blood assessed as increase in 15-HETE production at 100 uM pre-incubated for 20 mins before stimulation with LPS and A23187 for 120 mins by LC-MS/MS method; format: tissue-based; summary of the method: as §1
[5] = target: T3, Leukotriene A-4 hydrolase (Homo sapiens) (UniProt P09960); assay: Activation of LTA4H hydrolase activity (unknown origin) assessed as LTB4 formation at 100 uM by enzyme linked immunosorbent assay
T3 sequence (whole entry): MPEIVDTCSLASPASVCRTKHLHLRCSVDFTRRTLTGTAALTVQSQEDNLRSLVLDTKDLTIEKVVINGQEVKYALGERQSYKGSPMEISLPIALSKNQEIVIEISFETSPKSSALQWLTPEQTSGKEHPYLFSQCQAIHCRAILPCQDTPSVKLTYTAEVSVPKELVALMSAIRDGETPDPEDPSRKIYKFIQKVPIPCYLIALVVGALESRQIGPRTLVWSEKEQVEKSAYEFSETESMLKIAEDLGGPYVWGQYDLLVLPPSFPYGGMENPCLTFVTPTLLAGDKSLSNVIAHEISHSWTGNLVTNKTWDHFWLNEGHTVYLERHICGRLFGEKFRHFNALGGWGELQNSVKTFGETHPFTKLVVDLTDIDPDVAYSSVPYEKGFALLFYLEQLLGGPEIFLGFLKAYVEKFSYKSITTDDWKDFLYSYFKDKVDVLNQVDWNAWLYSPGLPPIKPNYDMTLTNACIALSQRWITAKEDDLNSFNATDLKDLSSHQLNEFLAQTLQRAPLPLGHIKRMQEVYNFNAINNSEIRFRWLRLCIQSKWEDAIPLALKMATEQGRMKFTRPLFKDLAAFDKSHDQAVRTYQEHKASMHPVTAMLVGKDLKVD
Summary of the method: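 LTA4H hydrolase activity read as LTB4 formation by ELISA. Compound handled as in the 15-LOX assay.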

[6] = target: T1, Polyunsaturated fatty acid lipoxygenase ALOX15 (Homo sapiens); assay: Activation of 15-LOX in human whole blood assessed as increase in 13-HODE production at 100 uM pre-incubated for 20 mins before stimulation with LPS and A23187 for 120 mins in presence of 2 uM […] inhibitor Zileuton by LC-MS/MS method; format: tissue-based; summary of the method: as §1
[7] = target: T4, Prostaglandin E synthase (Homo sapiens) (UniProt O14684); assay: Inhibition of mPGES-1 (unknown origin) assessed as reduction in conversion of PGH2 to PGE2 at 100 uM by EIA method
T4 sequence (whole entry): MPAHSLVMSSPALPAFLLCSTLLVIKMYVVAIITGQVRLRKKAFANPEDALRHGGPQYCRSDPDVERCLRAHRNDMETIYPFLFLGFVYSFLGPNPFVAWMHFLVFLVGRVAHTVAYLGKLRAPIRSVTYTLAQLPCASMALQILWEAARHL
Summary of the method: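 mPGES-1 activity taken as conversion of PGH2 to PGE2, with PGE2 measured by EIA. Compound handled as in the 15-LOX assay.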

[8] = target: T1, Polyunsaturated fatty acid lipoxygenase ALOX15 (Homo sapiens); assay: Activation of wild-type His6-tagged human 15-LOX expressed in Escherichia coli Rosetta DE3 assessed as 15-HpETE formation at 40 uM pre-incubated for 1 min before arachidonic acid substrate addition by cell free assay

In the case of `CN1CCN(CC(=O)N2N=C3/C(=C/c4ccccc4)CCCC3C2c2ccccc2)CC1` (stereo not drawn), the Activity [1] is reported as 67%, the inhibition [2] is reported as < 5% and the Activity [3] is reported as 95%. For the same compound, the Activity [4] was 33%, the Activity [5] was < 5% and the Activity [6] was “Active”. The inhibition [7] was 63% and the %max [8] was 85%.
